From ChEMBL document CHEMBL3600302, “A Ligand-Based Drug Design. Discovery of 4-Trifluoromethyl-7,8-pyranocoumarin as a Selective Inhibitor of Human Cytochrome P450 1A2” (J Med Chem, 2015) come the findings set out here.

For data set [1], the species on record is Homo sapiens. Description: Selectivity ratio of Ki for human microsomal CYP1B1 to Ki for human microsomal CYP1A2. Summed up: (§1)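 Microsomal P450 (final 5 nM) in 0.1 M potassium phosphate pH 7.6 with MgCl2 at 37 °C. Substrate final 5 µM: ethoxyresorufin for 1A1/1B1, methoxyresorufin for 1A2. […] Ki was taken as the x-intercept of Dixon plots (1/v0 vs [I]). Mean ± SD of three independent experiments. Selectivity ratios are ratios of these Ki.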

For data set [2], the species on record is Homo sapiens. Description: Selectivity ratio of Ki for human microsomal CYP1A1 to Ki for human microsomal CYP1A2. In a few lines: as §1
A further data set concerns the target T1, Cytochrome P450 1B1 (Homo sapiens, UniProt Q16678).
T1 sequence (Q16678 whole entry): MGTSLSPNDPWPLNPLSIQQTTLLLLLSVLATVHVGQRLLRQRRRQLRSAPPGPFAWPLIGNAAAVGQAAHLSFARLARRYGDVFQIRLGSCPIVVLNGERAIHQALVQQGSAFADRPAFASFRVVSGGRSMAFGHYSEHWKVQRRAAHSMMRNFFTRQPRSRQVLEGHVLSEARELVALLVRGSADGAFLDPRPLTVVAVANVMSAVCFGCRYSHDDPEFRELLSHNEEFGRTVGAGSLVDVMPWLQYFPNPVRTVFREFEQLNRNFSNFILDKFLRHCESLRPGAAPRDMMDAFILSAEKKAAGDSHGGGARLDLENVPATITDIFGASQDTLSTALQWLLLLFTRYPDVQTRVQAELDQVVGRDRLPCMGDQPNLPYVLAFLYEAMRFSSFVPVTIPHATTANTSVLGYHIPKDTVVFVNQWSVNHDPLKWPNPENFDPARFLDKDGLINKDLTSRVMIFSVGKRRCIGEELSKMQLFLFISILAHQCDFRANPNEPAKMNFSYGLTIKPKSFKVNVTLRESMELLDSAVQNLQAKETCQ
Description: Inhibition of human microsomal CYP1B1-dependent ethoxyresorufin-O-deethylase activity by spectrofluorimetric analysis in presence of NADPH regenerating solution. In a few lines: (§2)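 Microsomal P450 (final 5 nM) in 0.1 M potassium phosphate pH 7.6 with MgCl2 at 37 °C. Substrate final 5 µM: ethoxyresorufin for 1A1/1B1, methoxyresorufin for 1A2. Ki was taken as the x-intercept of Dixon plots (1/v0 vs [I]). Mean ± SD of three independent experiments. Selectivity ratios are ratios of these Ki.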

Data set [3] concerns the target T2, Cytochrome P450 1A2 (Homo sapiens, UniProt P05177).
T2 sequence (P05177 whole entry): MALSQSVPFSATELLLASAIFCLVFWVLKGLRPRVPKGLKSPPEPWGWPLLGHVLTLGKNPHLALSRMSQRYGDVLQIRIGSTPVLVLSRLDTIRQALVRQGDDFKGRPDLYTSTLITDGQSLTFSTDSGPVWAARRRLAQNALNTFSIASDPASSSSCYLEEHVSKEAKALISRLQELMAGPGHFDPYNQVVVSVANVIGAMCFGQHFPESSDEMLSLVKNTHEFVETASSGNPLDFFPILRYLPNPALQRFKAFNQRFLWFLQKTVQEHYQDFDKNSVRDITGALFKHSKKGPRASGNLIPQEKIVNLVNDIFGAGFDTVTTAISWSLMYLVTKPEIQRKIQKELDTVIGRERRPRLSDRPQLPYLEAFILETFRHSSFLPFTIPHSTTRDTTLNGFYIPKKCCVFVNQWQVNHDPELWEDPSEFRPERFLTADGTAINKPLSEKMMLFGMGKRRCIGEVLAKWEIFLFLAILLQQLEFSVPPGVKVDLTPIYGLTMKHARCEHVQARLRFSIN
In words: Inhibition of human microsomal CYP1A2-dependent methoxyresorufin-O-demethylase activity by spectrofluorimetric analysis in presence of NADPH regenerating solution. Summed up:
as §2

Data set [4] addresses T2, Cytochrome P450 1A2. Description: Inhibition of CYP1A2-dependent methoxyresorufin-O-demethylase activity in human HepG2 cells at > 10^-6 M preincubated for 24 hrs followed by substrate addition measured at 10, 30, 60 mins by fluorescence assay. It is filed as cell-based. The following applies: hepg2, 1 h. Summed up: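 HepG2 cells (DMEM, 10% FBS, 37 °C, 5% CO2), 2 × 10^5 per well, plated overnight. Exposed 24 h to compound at final 10^-4 to 10^-7 M in DMSO. 10^-5 M βNF positive control, DMSO blank. Then washed with PBS and given medium with 5 × 10^-6 M methoxyresorufin. Resorufin fluorescence (ex 535/em 585 nm) read at 10, 30, 60 min. Triplicate, three independent experiments, unpaired t test.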

Data set [5] deals with T2, Cytochrome P450 1A2. Description: Time-dependent inhibition of human microsomal CYP1A2-dependent methoxyresorufin-O-demethylase activity by spectrofluorimetric analysis in presence of NADPH regenerating solution. Summed up:
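1A2 MROD run with NADPH at 0.0125, 0.025, 0.05 and 0.1 µM inhibitor, product monitored continuously over 6 min. Activity at different times came from first derivatives of product curves, expressed as % of control remaining. KI and limiting kinact were derived from the resulting linear plot.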

Data set [6] concerns the target T3, Aryl hydrocarbon receptor (Homo sapiens, UniProt P35869).
T3 sequence (P35869 whole entry): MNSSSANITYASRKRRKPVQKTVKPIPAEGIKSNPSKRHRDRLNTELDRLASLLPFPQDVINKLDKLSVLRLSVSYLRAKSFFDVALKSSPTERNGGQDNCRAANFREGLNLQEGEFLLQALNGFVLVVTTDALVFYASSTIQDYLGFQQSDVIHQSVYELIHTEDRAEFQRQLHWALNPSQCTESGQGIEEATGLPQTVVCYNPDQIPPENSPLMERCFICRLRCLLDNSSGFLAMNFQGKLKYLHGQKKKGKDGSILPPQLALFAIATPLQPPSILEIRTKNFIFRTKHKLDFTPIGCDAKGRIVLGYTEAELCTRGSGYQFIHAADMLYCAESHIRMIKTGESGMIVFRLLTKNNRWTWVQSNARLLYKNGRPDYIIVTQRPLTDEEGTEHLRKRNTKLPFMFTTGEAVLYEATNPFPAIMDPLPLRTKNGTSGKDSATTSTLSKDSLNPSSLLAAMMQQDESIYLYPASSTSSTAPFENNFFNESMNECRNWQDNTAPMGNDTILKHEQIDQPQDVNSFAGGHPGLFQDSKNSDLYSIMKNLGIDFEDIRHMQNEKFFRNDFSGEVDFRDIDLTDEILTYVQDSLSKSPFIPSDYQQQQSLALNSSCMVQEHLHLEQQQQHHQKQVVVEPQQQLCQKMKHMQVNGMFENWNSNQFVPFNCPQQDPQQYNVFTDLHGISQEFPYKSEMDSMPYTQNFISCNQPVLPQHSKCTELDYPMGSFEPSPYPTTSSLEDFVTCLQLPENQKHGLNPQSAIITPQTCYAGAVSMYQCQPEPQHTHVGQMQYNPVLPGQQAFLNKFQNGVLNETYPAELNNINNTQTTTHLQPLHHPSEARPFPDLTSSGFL
Description: Activation of human AhR expressed in Saccharomyces cerevisiae MYA-3637 assessed as upregulation of cytochrome P450 expression at <10^-6 M by LacZ reporter assay. Type of data set: ADME. Summed up: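 Yeast with integrated human AhR (GAL promoter) and lacZ reporter plasmid, grown on tryptophan-free synthetic minimal medium with galactose instead of glucose. Compounds in DMSO (1% v/v final) added to overnight culture in quadruplicate and left until next day. Abs600 read, then lysis buffer with sarcosyl, DTT and ONPG added. Abs405/Abs600 taken as activation. 10^-8 M βNF positive control. At least three repeats.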

Another data set concerns HepG2. In words: Cytotoxicity against human HepG2 cells assessed as cell viability up to 10^-5 M after 72 hrs by MTT assay. It is filed as cell-based. The following applies: hepg2, 72 h.
The next data set concerns the target T4, Cytochrome P450 1A1 (Homo sapiens, UniProt P04798).
T4 sequence (P04798 whole entry): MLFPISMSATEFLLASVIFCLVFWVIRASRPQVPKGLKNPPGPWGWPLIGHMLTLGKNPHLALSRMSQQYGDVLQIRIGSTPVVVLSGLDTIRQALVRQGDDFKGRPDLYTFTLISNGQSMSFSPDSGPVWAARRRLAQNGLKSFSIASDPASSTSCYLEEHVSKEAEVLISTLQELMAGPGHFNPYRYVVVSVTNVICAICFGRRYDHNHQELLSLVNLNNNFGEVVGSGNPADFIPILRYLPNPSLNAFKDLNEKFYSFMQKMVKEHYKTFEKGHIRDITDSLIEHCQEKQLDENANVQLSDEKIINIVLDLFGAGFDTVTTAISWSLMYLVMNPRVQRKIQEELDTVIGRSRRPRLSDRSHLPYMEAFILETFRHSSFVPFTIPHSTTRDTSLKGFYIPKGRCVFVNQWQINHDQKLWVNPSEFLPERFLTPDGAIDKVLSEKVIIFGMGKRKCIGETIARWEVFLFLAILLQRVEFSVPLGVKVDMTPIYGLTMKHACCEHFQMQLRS
Description: Inhibition of human microsomal CYP1A1-dependent ethoxyresorufin-O-deethylase activity by spectrofluorimetric analysis in presence of NADPH regenerating solution. In a few lines:
as §1

With `O=c1cc(C(F)(F)F)c2ccc3c(c2o1)C=CCO3`, the values for the Ratio Ki in the data set filed under Homo sapiens [1] and in the data set filed under Homo sapiens [2] were 52 and 155, respectively. Also, the inhibition constant (Ki) worked out at 20.4 µM on Cytochrome P450 1B1, 0.39 µM on Cytochrome P450 1A2 [3] and 60.6 µM on Cytochrome P450 1A1. The “inhibition (INH)” value at Cytochrome P450 1A2 [4] was “Active”. Moreover, the TDI result on Cytochrome P450 1A2 [5] was “Not Active”. Also, the figures for the Activity result (in data set [6]; in the data set on HepG2) were “Not Active” and “Non-toxic”, respectively.
